Measured values reported in ChEMBL document CHEMBL1165928, “Synthesis and structure-activity relationships of 2-acylamino-4,6-diphenylpyridine derivatives as novel antagonists of GPR54” (Bioorg Med Chem, 2010).

Legend:
KiSS-1 receptor [1] = target: T1, KiSS-1 receptor (Homo sapiens, UniProt Q969F8); test: Antagonist activity at human GPR54 receptor expressed in CHO cells assessed as inhibition of metastin(40-54)-induced intracellular calcium mobilization by FLIPR assay; assay type: functional, cell-based
Summary of the method: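 Human GPR54 cell lines h175-KB33 and h175-16 were plated at 30,000 cells/well and cultured overnight. They were loaded 60 min at 37 °C with Fluo-3AM, 1.25 mM probenecid and 0.04% Pluronic F-127 in pH 7.4 Hepes salt buffer with 0.1% BSA, then washed. Ca2+ was read by FLIPR. Agonist was metastin(40-54) at 30 nM (h175-KB33) or 100 pM (h175-16).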

KiSS-1 receptor [2] = target: T1, KiSS-1 receptor; test: Displacement of [125I]metastin(40-54) from human GPR54 receptor expressed in CHO cells after 60 mins by scintillation counting; assay type: cell-based
Summary of the method: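 Membranes came from CHO h175-KB34 cells stably expressing human GPR54, harvested at ≤50% confluency, homogenized with protease inhibitors, pelleted and stored at −80 °C. Binding used 135 pM 125I-metastin(40-54) in pH 7.4 Tris/Mg acetate/EGTA buffer with 1 mg/ml BSA, 60 min at 25 °C. Samples were filtered on 0.3% PEI-treated GF/C plates, washed three times, and filter radioactivity was counted.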

KiSS-1 receptor [3] = target: T1, KiSS-1 receptor; settings: CHO, 10 uM

T1 sequence (Q969F8 whole entry): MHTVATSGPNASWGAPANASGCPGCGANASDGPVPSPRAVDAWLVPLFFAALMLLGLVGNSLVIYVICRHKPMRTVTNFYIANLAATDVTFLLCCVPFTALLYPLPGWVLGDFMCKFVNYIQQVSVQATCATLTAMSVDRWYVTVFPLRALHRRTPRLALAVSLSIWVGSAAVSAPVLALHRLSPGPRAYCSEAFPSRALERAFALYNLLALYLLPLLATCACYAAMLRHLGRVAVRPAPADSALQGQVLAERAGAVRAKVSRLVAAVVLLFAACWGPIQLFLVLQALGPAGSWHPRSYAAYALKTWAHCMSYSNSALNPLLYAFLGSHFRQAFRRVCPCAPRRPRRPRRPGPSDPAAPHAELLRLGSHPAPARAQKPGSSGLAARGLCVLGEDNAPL

| IC50 (KiSS-1 receptor [1]) [nM] | IC50 (KiSS-1 receptor [2]) [nM] | inhibition (KiSS-1 receptor [3]) [%] | Compound |
| --- | --- | --- | --- |
|  | 9900 |  | N#Cc1c(-c2cccc(C(=O)O)c2)cc(-c2ccccc2O)nc1NC(=O)c1cccs1 |
|  | 31 |  | COc1ccc(C(=O)Nc2nc(-c3ccccc3O)cc(-c3cccc(C(=O)NCCN)c3)c2C#N)cc1 |
| 5100 | 45 |  | N#Cc1c(-c2cccc(C(=O)NCCN)c2)cc(-c2ccccc2O)nc1NC(=O)c1cccs1 |
|  | 15 |  | CC(C)(CN)NC(=O)c1cccc(-c2cc(-c3ccccc3O)nc(NC(=O)c3ccco3)c2C#N)c1 |
| 460 | 3.7 |  | N#Cc1c(-c2cccc(NC(=O)CCN)c2)cc(-c2ccc(F)cc2O)nc1NC(=O)c1ccco1 |
|  | 45 |  | COc1ccccc1C(=O)Nc1nc(-c2ccccc2O)cc(-c2cccc(C(=O)NCCN)c2)c1C#N |
| 2500 | 11 |  | CC(C)(CN)CNC(=O)c1cccc(-c2cc(-c3ccc(F)cc3O)nc(NC(=O)c3ccco3)c2C#N)c1 |
|  | 120 |  | N#Cc1c(-c2ccc(C(=O)NCCN)cc2)cc(-c2ccccc2O)nc1NC(=O)c1cccs1 |
| 1100 | 21 |  | N#Cc1c(-c2cccc(NC(=O)CCN)c2)cc(-c2ccccc2O)nc1NC(=O)c1cccs1 |
|  | 33000 |  | N#Cc1c(-c2ccccc2C(=O)NCCN)cc(-c2ccccc2O)nc1NC(=O)c1cccs1 |
|  | 1500 | 58 | N#Cc1c(-c2cccc(CO)c2)cc(-c2ccccc2O)nc1NC(=O)c1cccs1 |
| 2800 | 51 |  | N#Cc1c(-c2cccc(NC(=O)CN)c2)cc(-c2ccccc2O)nc1NC(=O)c1cccs1 |
| 660 | 8 |  | N#Cc1c(-c2cccc(C(=O)NCCN)c2)cc(-c2ccc(F)cc2O)nc1NC(=O)c1ccco1 |
|  | 570 |  | N#Cc1c(-c2cccc(CN)c2)cc(-c2ccccc2O)nc1NC(=O)c1cccs1 |
| 24000 | 51 |  | N#Cc1c(-c2cccc(NC(=O)CCN)c2)cc(-c2ccccc2O)nc1NC(=O)c1ccccc1 |
|  | 14 |  | N#Cc1c(-c2cccc(C(=O)NCCN)c2)cc(-c2ccccc2O)nc1NC(=O)c1ccco1 |
|  | 1200 |  | Cc1c(-c2ccccc2O)nc(NC(=O)c2ccco2)c(C#N)c1-c1cccc(NC(=O)CCN)c1 |

Further lines, the molecule ahead of its results:

| Compound | IC50 (KiSS-1 receptor [1]) [nM] | IC50 (KiSS-1 receptor [2]) [nM] | inhibition (KiSS-1 receptor [3]) [%] |
| --- | --- | --- | --- |
| N#Cc1c(-c2cccc(NC(=O)CCN)c2)cc(-c2ccc(Cl)cc2O)nc1NC(=O)c1cccs1 | 4100 | 9.8 |  |
| Cc1ccc(-c2cc(-c3cccc(NC(=O)CCN)c3)c(C#N)c(NC(=O)c3cccs3)n2)c(O)c1 | 910 | 12 |  |
| N#Cc1c(-c2cccc(NC(=O)CCN)c2)cc(-c2ccc(Br)cc2O)nc1NC(=O)c1cccs1 | 6300 | 19 |  |
| N#Cc1c(-c2cccc(N)c2)cc(-c2ccccc2O)nc1NC(=O)c1cccs1 |  | 2100 |  |
| COc1ccc(O)c(-c2cc(-c3cccc(NC(=O)CCN)c3)c(C#N)c(NC(=O)c3cccs3)n2)c1 |  | 480 |  |
| COc1ccccc1C(=O)Nc1nc(-c2ccccc2O)cc(-c2cccc(C(=O)NC(C)(C)CN)c2)c1C#N |  | 32 |  |
| COc1ccccc1-c1cc(-c2cccc(N)c2)c(C#N)c(NC(=O)c2cccs2)n1 |  | > 30000 |  |
| N#Cc1c(-c2cccc(NC(=O)CCN)c2)cc(-c2cc(Cl)ccc2O)nc1NC(=O)c1cccs1 |  | 490 |  |
| COc1ccc(-c2cc(-c3cccc(NC(=O)CCN)c3)c(C#N)c(NC(=O)c3ccccc3)n2)c(O)c1 |  | 120 |  |
| COc1ccc(C(=O)Nc2nc(-c3ccccc3O)cc(-c3cccc(C(=O)NC(C)(C)CN)c3)c2C#N)cc1 |  | 32 |  |
| N#Cc1c(-c2cccc(NC(=O)CCN)c2)cc(-c2ccc(F)cc2O)nc1NC(=O)c1cccs1 | 3600 | 7.4 |  |
| N#Cc1c(-c2cccc(NC(=O)CCCN)c2)cc(-c2ccccc2O)nc1NC(=O)c1cccs1 | 1400 | 34 |  |
| N#Cc1c(-c2cccc(NC(=O)CCN)c2)cc(-c2ccccc2N)nc1NC(=O)c1ccccc1 |  | 890 |  |
